ChEMBL document CHEMBL3774376, “Synthesis, and anticonvulsant activity of new amides derived from 3-methyl- or 3-ethyl-3-methyl-2,5-dioxo-pyrrolidin-1-yl-acetic acids” (Bioorg Med Chem, 2016)
Calls of active or inactive are those of the source. The calls are words filed in the database; no cut-off is given here.

Legend:
Mus musculus [1] = experiment: Anticonvulsant activity in CD1 albino mouse assessed as protection against subcutaneous pentylenetetrazole-induced seizures at 100 to 300 mg/kg, ip after 0.5 hrs; type: functional; conditions: CD1, 0.5 h, read-out: MED
Method in brief: (§1)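 Male CD-1 mice (16-26 g), compounds ip in 0.5% methylcellulose/water at 30, 100 or 300 mg/kg, 3-4 per group. At 0.5 or 4 h, pentylenetetrazole 85 mg/kg was injected sc. Protection was absence of clonic convulsions (at least 5 s) over a 30 min observation. Minimum active dose recorded.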

Mus musculus [2] = experiment: Anticonvulsant activity in CD1 albino mouse assessed as protection against maximal electroshock-induced seizures at 100 to 300 mg/kg, ip after 0.5 hrs; type: functional; conditions: read-out: MED
Mus musculus [3] = experiment: Anticonvulsant activity in CD1 albino mouse assessed as protection against maximal electroshock-induced seizures at 300 mg/kg, ip after 4 hrs; type: functional, organism-based
Mus musculus [4] = experiment: Neurotoxicity in CD1 albino mouse assessed as acute motor impairment at 300 mg/kg, ip after 4 hrs by rotarod test; type: toxicity, organism-based; conditions: in vivo
Method in brief: (§2)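 Male CD-1 mice given 30, 100 or 300 mg/kg ip in 0.5% methylcellulose, tested at 0.5 and 4 h. Motor impairment was scored as failure to keep balance for at least 1 min on a rod rotating at 10 rpm. Minimum dose causing impairment reported.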

Mus musculus [5] = experiment: Anticonvulsant activity in CD1 albino mouse assessed as protection against subcutaneous pentylenetetrazole-induced seizures at 300 mg/kg, ip after 4 hrs; type: functional, organism-based; method in brief: as §1
Mus musculus [6] = experiment: Neurotoxicity in CD1 albino mouse assessed as acute motor impairment at 100 to 300 mg/kg, ip after 0.5 hrs by rotarod test; type: toxicity, organism-based; conditions: in vivo; method in brief: as §2
Mus musculus [7] = experiment: Anticonvulsant activity in CD1 albino mouse assessed as protection against subcutaneous pentylenetetrazole-induced seizures at 300 mg/kg, ip after 0.5 hrs; type: functional, organism-based; method in brief: as §1
Mus musculus [8] = experiment: Anticonvulsant activity in CD1 albino mouse assessed as protection against maximal electroshock-induced seizures at 100 to 300 mg/kg, ip after 4 hrs; type: functional; conditions: read-out: MED
Mus musculus [9] = experiment: Anticonvulsant activity in CD1 albino mouse assessed as protection against maximal electroshock-induced seizures at 300 mg/kg, ip after 0.5 hrs; type: functional, organism-based
Mus musculus [10] = experiment: Neurotoxicity in CD1 albino mouse assessed as acute motor impairment at 300 mg/kg, ip measured after 0.5 hrs by rotarod test; type: toxicity, organism-based; conditions: in vivo; method in brief: as §2
Mus musculus [11] = experiment: Anticonvulsant activity in ip dosed CD1 albino mouse assessed as time to peak effect; type: functional
Method in brief: (§3)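 Quantitation in male CD-1 mice dosed ip at the previously estimated time of peak effect. Seizures were induced by MES or by sc pentylenetetrazole 85 mg/kg; rotarod at 10 rpm assessed motor impairment. Groups of six, at least three doses giving 10-90% effect.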

[12] = Neurotoxicity in ip dosed CD1 albino mouse assessed as acute motor impairment by rotarod test; type: toxicity, organism-based; conditions: in vivo; method in brief: as §3
Mus musculus [13] = experiment: Anticonvulsant activity in ip dosed CD1 albino mouse assessed as protection against subcutaneous pentylenetetrazole-induced seizures; type: functional; method in brief: as §3
Mus musculus [14] = experiment: Anticonvulsant activity in CD1 albino mouse assessed as protection against subcutaneous pentylenetetrazole-induced seizures at 100 to 300 mg/kg, ip after 4 hrs; type: functional; conditions: CD1, 4 h, read-out: MED; method in brief: as §1
Mus musculus [15] = experiment: Protection index, ratio of TD50 for CD1 albino mouse to ED50 for protection against subcutaneous pentylenetetrazole-induced seizures in CD1 albino mouse; method in brief: as §3
Mus musculus [16] = experiment: Anticonvulsant activity in ip dosed CD1 albino mouse assessed as time to peak effect by 6Hz psychomotor seizure test; type: functional
Method in brief: (§4)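 6-Hz corneal stimulation at 32 mA (6 Hz, 3 s) in male CD-1 mice dosed ip. Groups of six received several doses until at least three points fell between 10 and 90% protection. […] PI = TD50/ED50 (rotarod).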

Mus musculus [17] = experiment: Anticonvulsant activity in CD1 mouse assessed as protection against 32 mA-current- for 3 secs induced seizure at 100 mg/kg, ip after 0.5 hrs by 6Hz psychomotor seizure test; type: functional
Method in brief: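 Male CD-1 mice given 100 mg/kg ip in 0.5% methylcellulose, four per time point. Corneal stimulation at 32 mA, 0.2 ms monopolar rectangular pulses at 6 Hz for 3 s, from a constant-current device. A mouse was protected if it resumed normal exploratory behavior within 10 s. Reported as number protected over number tested.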

Mus musculus [18] = organism: Mus musculus; experiment: Protection index, ratio of TD50 for CD1 albino mouse to ED50 for protection against maximal electroshock-induced seizures in CD1 albino mouse; method in brief: as §3
Mus musculus [19] = experiment: Anticonvulsant activity in ip dosed CD1 albino mouse assessed as protection against maximal electroshock-induced seizures; type: functional
Mus musculus [20] = experiment: Anticonvulsant activity in ip dosed CD1 albino mouse assessed as protection against 32 mA-current- for 3 secs induced seizure by 6Hz psychomotor seizure test; type: functional; method in brief: as §4
Mus musculus [21] = organism: Mus musculus; experiment: Protection index, ratio of TD50 for CD1 albino mouse to ED50 for protection against 32 mA-current- for 3 secs induced seizure in CD1 albino mouse by 6Hz psychomotor seizure test; method in brief: as §4
Mus musculus [22] = experiment: Local anesthetic activity in CD1 albino mouse assessed prolongation of time reaction at 1 % concentration after 20 secs by tail immersion test relative to vehicle control; type: functional
Method in brief: (§5)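 Compound at 1 or 2% in 0.5% methylcellulose, injected sc (0.2 ml) about 1 cm from the tail root of male CD-1 mice. After 15 min, the distal 3 cm of the tail was immersed in 50 ± 0.5 °C water and withdrawal time measured, cut off at 20 s. n=8; mean ± SEM; % prolongation relative to vehicle.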

Mus musculus [23] = experiment: Local anesthetic activity in CD1 albino mouse assessed prolongation of time reaction at 2 % concentration after 20 secs by tail immersion test relative to vehicle control; type: functional; method in brief: as §5
Mus musculus [24] = experiment: Neurotoxicity in CD1 albino mouse assessed as acute motor impairment at 100 to 300 mg/kg, ip after 4 hrs by rotarod test; type: toxicity, organism-based; conditions: in vivo; method in brief: as §2

Row | Structure (SMILES) | minimal effective dose (Mus musculus [1]) | minimal effective dose (Mus musculus [2]) | Activity (Mus musculus [3]) | Activity (Mus musculus [4]) | Activity (Mus musculus [5]) | MTC (Mus musculus [6]) | Activity (Mus musculus [7]) | Activity (Mus musculus [9]) | Activity (Mus musculus [10]) | further results
1 | Cc1cccc(N2CCN(C(=O)CN3C(=O)CC(C)C3=O)CC2)c1 (stereo not given) | 100 mg/kg | 300 mg/kg | inactive | Non-toxic | inactive | 300 mg/kg | – | – | – | –
2 | CC1CC(=O)N(CC(=O)N2CCN(c3ccccc3F)CC2)C1=O (stereo not given) | – | 300 mg/kg | – | Non-toxic | inactive | 300 mg/kg | inactive | – | – | minimal effective dose (Mus musculus [8]): 300 mg/kg
3 | CC1CC(=O)N(CC(=O)N2CCN(c3cccc(Cl)c3Cl)CC2)C1=O (stereo not given) | 100 mg/kg | – | inactive | Non-toxic | – | – | – | inactive | Non-toxic | Time (Mus musculus [11]): 1 h; TD50 [12]: 343 mg/kg; ED50 (Mus musculus [13]): 74.7 mg/kg; minimal effective dose (Mus musculus [14]): 100 mg/kg; Ratio TD50/ED50 (Mus musculus [15]): 4.6
4 | CCC1(C)CC(=O)N(CC(=O)N2CCN(c3ccc(Cl)c(Cl)c3)CC2)C1=O (stereo not given) | – | – | inactive | Non-toxic | inactive | – | inactive | inactive | Non-toxic | –
5 | CCCC(CCC)C(=O)O [VALPROIC ACID] | 300 mg/kg | 300 mg/kg | inactive | Non-toxic | inactive | – | – | – | Non-toxic | Time (Mus musculus [11]): 0.5 h; Time (Mus musculus [16]): 0.5 h
6 | CC1CC(=O)N(CC(=O)N2CCN(c3ccccc3)CC2)C1=O (stereo not given) | 300 mg/kg | 300 mg/kg | inactive | Non-toxic | – | 300 mg/kg | – | – | – | minimal effective dose (Mus musculus [14]): 300 mg/kg
7 | CCC1(C)CC(=O)NC1=O (stereo not given) [ETHOSUXIMIDE] | 100 mg/kg | – | inactive | Non-toxic | – | – | – | inactive | Non-toxic | Time (Mus musculus [11]): 0.25 h; minimal effective dose (Mus musculus [14]): 300 mg/kg
8 | CCC1(C)CC(=O)N(CC(=O)N2CCN(c3ccccc3Cl)CC2)C1=O (stereo not given) | – | 100 mg/kg | inactive | Non-toxic | inactive | 300 mg/kg | inactive | – | – | Activity (Mus musculus [17]): 100%; Time (Mus musculus [11]): 0.5 h; Ratio TD50/ED50 (Mus musculus [18]): 1.08; TD50 [12]: 132 mg/kg; ED50 (Mus musculus [19]): 122 mg/kg; ED50 (Mus musculus [20]): 73.3 mg/kg; Ratio TD50/ED50 (Mus musculus [21]): 1.8; Time (Mus musculus [16]): 0.5 h
9 | CCC1(C)CC(=O)N(CC(=O)N2CCN(c3ccccc3)CC2)C1=O (stereo not given) | – | – | inactive | Non-toxic | inactive | – | inactive | inactive | Non-toxic | –
10 | Cc1cccc(C)c1NC(=O)C1CCCCN1C (stereo not given) [MEPIVACAINE] | – | – | – | – | – | – | – | – | – | Activity (Mus musculus [22]): 94.63%; Activity (Mus musculus [23]): 116.67%
11 | CC[C@@H](C(N)=O)N1CCCC1=O | – | – | – | – | – | – | – | – | – | TD50 [12]: > 500 mg/kg; Time (Mus musculus [16]): 1 h
12 | CC1CC(=O)N(CC(=O)N2CCN(c3cccc(C(F)(F)F)c3)CC2)C1=O (stereo not given) | 300 mg/kg | 100 mg/kg | – | – | inactive | 300 mg/kg | – | – | – | minimal effective dose (Mus musculus [8]): 100 mg/kg; MTC (Mus musculus [24]): 300 mg/kg
13 | CCC1(C)CC(=O)N(CC(=O)N2CCN(c3ccccc3F)CC2)C1=O (stereo not given) | – | – | inactive | Non-toxic | inactive | – | inactive | inactive | Non-toxic | –
14 | CCC1(C)CC(=O)N(CC(=O)N2CCN(c3ccc(Cl)cc3)CC2)C1=O (stereo not given) | 100 mg/kg | – | inactive | Non-toxic | inactive | 300 mg/kg | – | inactive | – | TD50 [12]: 196 mg/kg; ED50 (Mus musculus [20]): 128 mg/kg; Ratio TD50/ED50 (Mus musculus [21]): 1.53; Time (Mus musculus [16]): 0.5 h
15 | CCC1(C)CC(=O)N(CC(=O)N2CCN(c3ccccc3C)CC2)C1=O (stereo not given) | 100 mg/kg | 100 mg/kg | inactive | Non-toxic | inactive | 300 mg/kg | – | – | – | –
16 | CCC1(C)CC(=O)N(CC(=O)N2CCN(c3cccc(Cl)c3Cl)CC2)C1=O (stereo not given) | – | – | inactive | Non-toxic | inactive | – | inactive | inactive | Non-toxic | –
17 | Cc1ccccc1N1CCN(C(=O)CN2C(=O)CC(C)C2=O)CC1 (stereo not given) | 100 mg/kg | 300 mg/kg | inactive | Non-toxic | inactive | 300 mg/kg | – | – | – | –
18 | CCC1(C)CC(=O)N(CC(=O)N2CCN(c3cccc(Cl)c3)CC2)C1=O (stereo not given) | – | – | inactive | Non-toxic | inactive | – | inactive | inactive | Non-toxic | –
19 | CCC1(C)CC(=O)N(CC(=O)N2CCN(c3cccc(C)c3)CC2)C1=O (stereo not given) | – | – | inactive | Non-toxic | inactive | – | inactive | inactive | Non-toxic | –
